Test results published in ChEMBL document CHEMBL4011638, “Semisynthetic Flavone-Derived Antimicrobials with Therapeutic Potential against Methicillin-Resistant Staphylococcus aureus (MRSA)” (J Med Chem, 2017).
Values after ≈ are worked out from the molar mass of the structure shown. Active and inactive are the calls of the source. No cut-off for these calls is given here.

What was measured:
Staphylococcus aureus [1] = test: Antibacterial activity against methicillin-sensitive Staphylococcus aureus ATCC 29737 after 24 hrs by broth microdilution method; type: functional; details: ATCC 29737, 24 h
Outline: (§1)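 Broth microdilution per CLSI in cation-adjusted Mueller−Hinton broth, in tubes. Compounds dissolved in H2O or DMF, then diluted in PBS to 1000 μg/mL stocks. Serial 2-fold dilutions were made, with final DMF 2.5%. Organisms were grown on TSA at 35 °C for 20 h and adjusted to ~5× 10^5 CFU/mL. Tubes were incubated at 35 °C for 24 h. MIC was the lowest concentration with no visible growth versus control. Biological replicates.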

[2] = Cytotoxicity in human Corneal fibroblasts assessed as LDH release at 50 uM after 24 hrs; type: cell-based; details: corneal fibroblast
Outline: (§2)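 Human corneal fibroblasts are exposed to test samples for 24 h, and cytotoxicity is read as LDH leakage into the medium. Biological replicates.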

Staphylococcus aureus [3] = test: Antibacterial activity against methicillin-resistant Staphylococcus aureus DM 9808R after 24 hrs by broth microdilution method; type: functional; outline: as §1
Bacillus cereus = test: Antibacterial activity against Bacillus cereus ATCC 11778 after 24 hrs by broth microdilution method; type: functional; details: ATCC 11778, 24 h
Outline: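 MIC by CLSI broth microdilution in cation-adjusted Mueller–Hinton broth, tubes. Compounds in H2O or DMF, diluted in PBS to 1000 μg/mL stocks, then serial 2-fold dilutions (final DMF 2.5%). Inoculum ~5×10^5 CFU/mL from TSA plates grown 35 °C 20 h. Incubation 35 °C 24 h; MIC = no visible growth vs control. Biological replicates.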

Staphylococcus aureus [4] = test: Antibacterial activity against methicillin-resistant Staphylococcus aureus DB68004 after 24 hrs by broth microdilution method; type: functional; details: DB68004, 24 h; outline: as §1
Staphylococcus aureus [5] = test: Antibacterial activity against methicillin-resistant Staphylococcus aureus ATCC 700699 after 24 hrs by broth microdilution method; type: functional; details: ATCC 700699, 24 h; outline: as §1
Staphylococcus aureus [6] = test: Antibacterial activity against methicillin-sensitive Staphylococcus aureus DM4583R after 24 hrs by broth microdilution method; type: functional; outline: as §1
Staphylococcus aureus [7] = test: Antibacterial activity against methicillin-resistant Staphylococcus aureus DB57964 after 24 hrs by broth microdilution method; type: functional; details: DB57964, 24 h; outline: as §1
Staphylococcus aureus [8] = test: Antibacterial activity against methicillin-resistant Staphylococcus aureus ATCC 700699 infected in C57BL6 mouse corneas assessed as log reduction in bacterial burden at 0.5 % dosed at 1 day post infection administered 5 times daily for 3 days; type: functional
Outline: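 C57BL6 mice, 6−8 weeks old, 20−30 g, anesthetized with ketamine/xylazine; four per group. Three 1 mm scratches were made on the right cornea and 10 μL of a 6 × 10^8 CFU/mL MRSA ATCC 700699 suspension was applied. From day 1 post infection, agents in PBS (12 mM, pH 7.2) were given topically 5 times daily for 3 days; PBS alone as control. Corneas were homogenized in 0.9% NaCl with 0.25% BSA and plated on TSA for 48 h at 35 °C.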

Staphylococcus aureus [9] = test: Induction of plasma membrane permeability in methicillin-resistant Staphylococcus aureus DM9808R assessed as increase in fluorescence intensity at 12.5 ug/ml measured every 1 sec for 50 mins by SYTOX green dye based fluorimetric assay; type: functional
Outline: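 Exponential-phase MRSA DM9808R grown on TSA, washed twice and resuspended in PBS (10 mM, pH 7) to OD600 0.2. Cells were loaded with 0.3 μM SYTOX Green in the dark until fluorescence stabilized. Test samples were then added (final DMF 0.5%). Fluorescence at ex 504/em 523 nm was recorded every 1 s for 50 min. Biological replicates.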

[10] = Cytotoxicity in human Corneal fibroblasts assessed as LDH release at 80 uM after 24 hrs; type: cell-based; details: corneal fibroblast; outline: as §2
[11] = Cytotoxicity against human Corneal fibroblasts assessed cell viability at 30 uM after 24 hrs by Cell Titer-Glo luminescent assay; type: cell-based, Corneal fibroblast; details: read-out: Activity
Outline: (§3)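 ATP luminescence viability in human corneal fibroblasts, ~10000 cells per well, duplicate wells. After 24 h exposure the plate is equilibrated 0.5 h at 22 °C before Cell Titer-Glo addition and luminescence read. 1% Triton X-100 serves as positive control, medium-treated cells as negative control. Biological replicates.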

Staphylococcus aureus [12] = test: Antibacterial activity against methicillin-resistant Staphylococcus aureus DB6506 after 24 hrs by broth microdilution method; type: functional; details: DB6506, 24 h; outline: as §1
Staphylococcus aureus [13] = test: Antibacterial activity against methicillin-sensitive Staphylococcus aureus ATCC 29213 after 24 hrs by broth microdilution method; type: functional; details: ATCC 29213, 24 h; outline: as §1
Staphylococcus aureus [14] = test: Antibacterial activity against methicillin-resistant Staphylococcus aureus DM 21455 after 24 hrs by broth microdilution method; type: functional; details: DM 21455, 24 h; outline: as §1
[15] = Cytotoxicity in human Corneal fibroblasts assessed as LDH release at 10 uM after 24 hrs; type: cell-based; details: corneal fibroblast; outline: as §2
Staphylococcus aureus [16] = test: Bactericidal activity against methicillin-resistant Staphylococcus aureus DM9808R assessed as log reduction in bacterial count at 4 times MIC up to 2 hrs by time kill assay; type: functional
Outline: (§4)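 Time-kill. Starting inoculum 10^5−10^6 CFU/mL, exposed to 0.5×, 1×, 2× and 4× MIC at 35 °C. Colonies were counted after 24 h at 35 °C and CFU/mL calculated. Biological replicates.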

Staphylococcus aureus [17] = test: Bactericidal activity against methicillin-resistant Staphylococcus aureus DM21455 assessed as log reduction in bacterial count at 4 times MIC up to 30 mins by time kill assay; type: functional; outline: as §4
Staphylococcus aureus [18] = test: Antibacterial activity against Staphylococcus aureus DM4001R after 24 hrs by broth microdilution method; type: functional; outline: as §1
Lipid bilayer = test: Membrane permeabilization activity in DOPE/DOPG large unilamellar liposomes assessed as leakage of calcein at 1:8 compound to lipid ratio by fluorescence assay
Outline: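 Calcein-loaded 100 nm LUVs of DOPE/DOPG (3:1, w/w), made by film hydration in 80 mM calcein, 100 mM NaCl, 50 mM HEPES, 0.3 mM EDTA, pH 7.4. Liposomes 50 μM, 0.5% DMF, room temperature. Read at ex 490/em 520 nm every 2 min for 30 cycles. % leakage normalized to 0.1% Triton X-100 (100%) and 0.5% DMF (0%). Biological replicates.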

Staphylococcus aureus [19] = test: Bactericidal activity against methicillin-resistant Staphylococcus aureus DM21455 up to 4 hrs by time kill assay; type: functional; outline: as §4
Staphylococcus aureus [20] = test: Antibacterial activity against methicillin-resistant Staphylococcus aureus BAA-38 after 24 hrs by broth microdilution method; type: functional; details: BAA-38, 24 h; outline: as §1
[21] = Cytotoxicity against human Corneal fibroblasts assessed cell viability at 50 uM after 24 hrs by Cell Titer-Glo luminescent assay; type: cell-based, Corneal fibroblast; details: read-out: Activity; outline: as §3
Staphylococcus aureus [22] = test: Bactericidal activity against methicillin-resistant Staphylococcus aureus DM21455 assessed as log reduction in bacterial count at 2 times MIC up to 30 mins by time kill assay; type: functional; outline: as §4
Staphylococcus aureus [23] = test: Bactericidal activity against methicillin-resistant Staphylococcus aureus DM9808R assessed as log reduction in bacterial count at 2 times MIC up to 2 hrs by time kill assay; type: functional; outline: as §4
[24] = Cytotoxicity against human Corneal fibroblasts assessed cell viability at 80 uM after 24 hrs by Cell Titer-Glo luminescent assay; type: cell-based, Corneal fibroblast; details: read-out: Activity; outline: as §3
Staphylococcus aureus [25] = test: Antibacterial activity against methicillin-sensitive Staphylococcus aureus DM4299 after 24 hrs by broth microdilution method; type: functional; details: DM4299, 24 h; outline: as §1

**Q.** Which MIC (Staphylococcus aureus [1]) does the source give for COC(=O)[C@H](CCCNC(=N)N)NC(=O)COc1cc(O)c2c(=O)c(OCC(=O)N[C@@H](CCCNC(=N)N)C(=O)OC)c(-c3ccc(OC)cc3)oc2c1CC=C(C)C here?
**A.** 1.56 µg/mL (≈ 1.89 µM)

**Q.** What about the Activity [2] of the same molecule?
**A.** 0.05%

**Q.** And the MIC (Staphylococcus aureus [3])?
**A.** 3.8 µM (≈ 3.13 µg/mL)

**Q.** What about the MIC (Bacillus cereus) of the same molecule?
**A.** 3.8 µM (≈ 3.13 µg/mL)

**Q.** What about the MIC (Staphylococcus aureus [4]) of the same molecule?
**A.** 3.13 µg/mL (≈ 3.79 µM)

**Q.** What about the MIC (Staphylococcus aureus [5]) of the same molecule?
**A.** 3.13 µg/mL (≈ 3.79 µM)

**Q.** And the MIC (Staphylococcus aureus [6])?
**A.** 1.56 µg/mL (≈ 1.89 µM)

**Q.** What about the MIC (Staphylococcus aureus [7]) of the same molecule?
**A.** 3.13 µg/mL (≈ 3.79 µM)

**Q.** And the Activity (Staphylococcus aureus [8])?
**A.** 2.95 deltalog10CFU/ml

**Q.** What about the Activity (Staphylococcus aureus [9]) of the same molecule?
**A.** Active

**Q.** And the Activity [10]?
**A.** 18.62%

**Q.** What about the viability at 24 h, 30 µM [11] of the same molecule?
**A.** 98.2%

**Q.** And the MIC (Staphylococcus aureus [12])?
**A.** 3.13 µg/mL (≈ 3.79 µM)

**Q.** And the MIC (Staphylococcus aureus [13])?
**A.** 3.13 µg/mL (≈ 3.79 µM)

**Q.** And the MIC (Staphylococcus aureus [14])?
**A.** 1.9 µM (≈ 1.57 µg/mL)

**Q.** And the Activity [15]?
**A.** -1.52%

**Q.** And the Activity (Staphylococcus aureus [16])?
**A.** 3 deltalog10CFU/ml

**Q.** And the Activity (Staphylococcus aureus [17])?
**A.** 3 deltalog10CFU/ml

**Q.** And the MIC (Staphylococcus aureus [18])?
**A.** 1.9 µM (≈ 1.57 µg/mL)

**Q.** What about the Activity (Lipid bilayer) of the same molecule?
**A.** 53.5%

**Q.** What about the Activity (Staphylococcus aureus [19]) of the same molecule?
**A.** Dose-dependent effect

**Q.** And the MIC (Staphylococcus aureus [20])?
**A.** 3.13 µg/mL (≈ 3.79 µM)

**Q.** What about the viability at 24 h, 50 µM [21] of the same molecule?
**A.** 97.7%

**Q.** What about the Activity (Staphylococcus aureus [22]) of the same molecule?
**A.** 3 deltalog10CFU/ml

**Q.** And the Activity (Staphylococcus aureus [23])?
**A.** 3 deltalog10CFU/ml

**Q.** And the viability at 24 h, 80 µM [24]?
**A.** 69.3%

**Q.** And the MIC (Staphylococcus aureus [25])?
**A.** 3.13 µg/mL (≈ 3.79 µM)
